How the values were obtained:
[1] = target: T1, Multidrug efflux pump subunit AcrB (Escherichia coli (strain K12)) (UniProt P31224); experiment: Inhibition of AcrB in Escherichia coli BW25113 assessed as potentiation of erythromycin induced antibacterial activity by measuring fold change in erythromycin MIC at 32 ug/ml measured after 18 hrs by checkerboard titration method relative to erythromycin alone; settings: dose 32.0 µg/ml
T1 sequence (whole entry): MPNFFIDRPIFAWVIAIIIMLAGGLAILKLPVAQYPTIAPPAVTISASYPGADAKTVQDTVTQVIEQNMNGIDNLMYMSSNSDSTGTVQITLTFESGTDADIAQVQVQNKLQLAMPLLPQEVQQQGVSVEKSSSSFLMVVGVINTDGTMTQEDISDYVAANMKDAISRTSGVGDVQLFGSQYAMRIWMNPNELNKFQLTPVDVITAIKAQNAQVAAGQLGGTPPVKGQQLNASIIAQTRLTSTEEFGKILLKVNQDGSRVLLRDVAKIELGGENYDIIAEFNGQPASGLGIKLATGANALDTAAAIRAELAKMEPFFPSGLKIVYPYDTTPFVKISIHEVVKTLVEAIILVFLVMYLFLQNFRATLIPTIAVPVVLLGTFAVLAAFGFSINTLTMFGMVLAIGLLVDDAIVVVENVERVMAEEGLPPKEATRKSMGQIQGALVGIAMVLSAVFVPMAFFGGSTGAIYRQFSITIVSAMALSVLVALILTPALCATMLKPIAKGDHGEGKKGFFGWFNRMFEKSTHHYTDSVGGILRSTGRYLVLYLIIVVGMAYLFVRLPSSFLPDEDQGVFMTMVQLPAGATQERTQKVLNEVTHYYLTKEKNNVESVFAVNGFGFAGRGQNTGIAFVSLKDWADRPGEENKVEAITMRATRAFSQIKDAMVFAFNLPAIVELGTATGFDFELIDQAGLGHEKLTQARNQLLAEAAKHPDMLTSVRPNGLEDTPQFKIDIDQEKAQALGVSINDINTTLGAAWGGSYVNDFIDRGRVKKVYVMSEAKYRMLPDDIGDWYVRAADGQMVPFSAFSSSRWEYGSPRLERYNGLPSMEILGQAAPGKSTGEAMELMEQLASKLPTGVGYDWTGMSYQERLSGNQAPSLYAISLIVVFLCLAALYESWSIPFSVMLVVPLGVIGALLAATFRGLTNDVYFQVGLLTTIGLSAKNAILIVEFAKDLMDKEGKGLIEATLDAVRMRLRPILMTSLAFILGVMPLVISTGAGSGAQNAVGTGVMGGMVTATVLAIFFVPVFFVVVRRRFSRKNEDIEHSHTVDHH

[2] = target: T1, Multidrug efflux pump subunit AcrB (Escherichia coli (strain K12)); experiment: Inhibition of AcrB in Escherichia coli BW25113 assessed as potentiation of tetraphenylphosphonium induced antibacterial activity by measuring fold change in tetraphenylphosphonium MIC at 128 ug/ml measured after 18 hrs by checkerboard titration method relative to tetraphenylphosphonium alone; settings: dose 128.0 µg/ml
Cell membrane = experiment: Induction of inner membrane permeabilization in CCCP treated wild type Escherichia coli BW25113 at 16 ug/ml measured after 10 mins by Di0C2(3) probe based fluorimetric method; settings: escherichia coli bw25113, 10 min, dose 16 µg/ml
Outline: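 Cells left untreated or exposed to compound at 8-256 µg/mL for 10 min, then DiOC2(3) added and fluorescence followed to plateau. Cells re-energized with 0.5% glucose; membrane potential build-up read as fluorescence rise to plateau, then dissipated with CCCP.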

[3] = target: T1, Multidrug efflux pump subunit AcrB (Escherichia coli (strain K12)); experiment: Inhibition of AcrB in Escherichia coli BW25113 assessed as potentiation of chloramphenicol induced antibacterial activity by measuring fold change in chloramphenicol MIC at 256 ug/ml measured after 18 hrs by checkerboard titration method relative to chloramphenicol alone; settings: dose 256.0 µg/ml
[4] = target: T1, Multidrug efflux pump subunit AcrB (Escherichia coli (strain K12)); experiment: Inhibition of AcrB in Escherichia coli BW25113 assessed as potentiation of tetraphenylphosphonium induced antibacterial activity by measuring fold change in tetraphenylphosphonium MIC at 256 ug/ml measured after 18 hrs by checkerboard titration method relative to tetraphenylphosphonium alone; settings: dose 256.0 µg/ml

Cc1ccc(C(=O)NCCc2ccc(O)c(O)c2)cc1
fold change (FC) [1]: 4

O=C(NCCc1ccc(O)c(O)c1)c1cc(O)c(O)c(O)c1
fold change (FC) [2]: 4

Oc1ccc(CCCCc2cc3cccc4ccc5cccc2c5c43)cc1O
Activity (Cell membrane): Non-Toxic

Oc1ccc(CCCCc2cc(O)c(O)c(O)c2)cc1O
fold change (FC) [3]: 8

Oc1ccc(CCCCCc2ccc(O)c(O)c2)cc1O
fold change (FC) [4]: 32
